According to ChEMBL document CHEMBL2057168, “(1aR,5aR)1a,3,5,5a-Tetrahydro-1H-2,3-diaza-cyclopropa[a]pentalene-4-carboxylic acid (MK-1903): a potent GPR109a agonist that lowers free fatty acids in humans” (J Med Chem, 2012):
Calls of active or inactive are those of the source. The rule behind the calls is not given here.

Tests used:
[1] = target: Hydroxycarboxylic acid receptor 3 (Homo sapiens) (UniProt P49019); experiment: Agonist activity at human GPR109b assessed as decrease in forskolin-stimulated cAMP production by HTRF assay; assay type: functional
Chain of Hydroxycarboxylic acid receptor 3 (Homo sapiens) (P49019 whole entry): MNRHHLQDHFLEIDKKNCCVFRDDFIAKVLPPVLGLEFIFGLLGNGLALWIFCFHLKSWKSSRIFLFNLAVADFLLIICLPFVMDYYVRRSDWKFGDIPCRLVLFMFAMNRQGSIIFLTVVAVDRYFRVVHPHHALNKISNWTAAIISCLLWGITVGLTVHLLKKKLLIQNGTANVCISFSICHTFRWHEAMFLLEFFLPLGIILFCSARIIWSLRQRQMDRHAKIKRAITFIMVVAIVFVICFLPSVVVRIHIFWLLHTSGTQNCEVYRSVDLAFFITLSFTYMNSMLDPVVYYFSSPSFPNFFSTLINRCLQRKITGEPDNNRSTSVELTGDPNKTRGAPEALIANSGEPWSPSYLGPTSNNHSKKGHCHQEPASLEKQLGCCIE

Cytochrome P450 2D6 = Cytochrome P450 2D6 (Homo sapiens, UniProt P10635); experiment: Activity at CYP2D6; assay type: ADME
Chain of Cytochrome P450 2D6 (P10635 whole entry): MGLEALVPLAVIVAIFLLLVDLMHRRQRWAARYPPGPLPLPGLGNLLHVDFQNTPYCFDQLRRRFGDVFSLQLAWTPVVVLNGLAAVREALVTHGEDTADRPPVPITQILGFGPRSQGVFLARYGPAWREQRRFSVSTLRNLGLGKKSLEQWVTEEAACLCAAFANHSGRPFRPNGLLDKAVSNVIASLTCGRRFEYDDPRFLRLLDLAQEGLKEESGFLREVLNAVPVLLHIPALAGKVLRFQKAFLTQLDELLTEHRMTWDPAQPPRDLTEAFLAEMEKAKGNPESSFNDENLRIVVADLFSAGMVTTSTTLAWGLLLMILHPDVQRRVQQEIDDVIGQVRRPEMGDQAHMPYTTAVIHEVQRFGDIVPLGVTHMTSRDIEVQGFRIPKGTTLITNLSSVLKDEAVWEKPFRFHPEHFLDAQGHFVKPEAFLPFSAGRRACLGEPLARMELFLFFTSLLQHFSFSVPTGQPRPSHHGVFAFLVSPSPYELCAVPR

Cytochrome P450 2C8 = target: T1, Cytochrome P450 2C8 (Homo sapiens, UniProt P10632); experiment: Activity at CYP2C8; assay type: ADME
T1 sequence (P10632 whole entry): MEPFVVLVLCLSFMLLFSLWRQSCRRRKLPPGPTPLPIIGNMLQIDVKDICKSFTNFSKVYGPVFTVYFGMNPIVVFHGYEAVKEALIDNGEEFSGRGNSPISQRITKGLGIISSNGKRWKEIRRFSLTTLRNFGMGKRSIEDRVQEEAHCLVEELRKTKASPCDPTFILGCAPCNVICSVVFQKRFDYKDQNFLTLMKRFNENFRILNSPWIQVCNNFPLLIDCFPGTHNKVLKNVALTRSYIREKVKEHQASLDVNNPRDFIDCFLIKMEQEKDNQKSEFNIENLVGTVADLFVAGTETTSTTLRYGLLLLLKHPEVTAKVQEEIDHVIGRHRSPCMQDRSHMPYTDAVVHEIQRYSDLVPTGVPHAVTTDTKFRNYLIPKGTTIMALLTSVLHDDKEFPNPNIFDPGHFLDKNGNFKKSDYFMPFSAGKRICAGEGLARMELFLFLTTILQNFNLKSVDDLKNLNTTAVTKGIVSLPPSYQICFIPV

Cytochrome P450 2C9 = Cytochrome P450 2C9 (Homo sapiens, UniProt P11712); experiment: Activity at CYP2C9; assay type: ADME
Chain of Cytochrome P450 2C9 (P11712 whole entry): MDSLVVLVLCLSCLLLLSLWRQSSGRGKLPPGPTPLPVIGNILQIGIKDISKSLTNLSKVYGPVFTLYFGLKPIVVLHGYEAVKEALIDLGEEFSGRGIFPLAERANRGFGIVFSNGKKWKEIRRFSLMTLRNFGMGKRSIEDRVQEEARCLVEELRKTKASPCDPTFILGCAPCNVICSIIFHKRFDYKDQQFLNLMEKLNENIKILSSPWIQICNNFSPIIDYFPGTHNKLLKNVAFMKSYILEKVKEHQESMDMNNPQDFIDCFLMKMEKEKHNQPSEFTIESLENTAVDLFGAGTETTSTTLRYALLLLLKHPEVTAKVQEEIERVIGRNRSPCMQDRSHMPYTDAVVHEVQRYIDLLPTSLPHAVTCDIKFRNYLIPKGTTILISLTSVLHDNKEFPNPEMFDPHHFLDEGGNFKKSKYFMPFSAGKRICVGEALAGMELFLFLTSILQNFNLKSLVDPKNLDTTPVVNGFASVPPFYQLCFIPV

Cytochrome P450 3A4 = Cytochrome P450 3A4 (Homo sapiens, UniProt P08684); experiment: Activity at CYP3A4; assay type: ADME
Chain of Cytochrome P450 3A4 (P08684 whole entry): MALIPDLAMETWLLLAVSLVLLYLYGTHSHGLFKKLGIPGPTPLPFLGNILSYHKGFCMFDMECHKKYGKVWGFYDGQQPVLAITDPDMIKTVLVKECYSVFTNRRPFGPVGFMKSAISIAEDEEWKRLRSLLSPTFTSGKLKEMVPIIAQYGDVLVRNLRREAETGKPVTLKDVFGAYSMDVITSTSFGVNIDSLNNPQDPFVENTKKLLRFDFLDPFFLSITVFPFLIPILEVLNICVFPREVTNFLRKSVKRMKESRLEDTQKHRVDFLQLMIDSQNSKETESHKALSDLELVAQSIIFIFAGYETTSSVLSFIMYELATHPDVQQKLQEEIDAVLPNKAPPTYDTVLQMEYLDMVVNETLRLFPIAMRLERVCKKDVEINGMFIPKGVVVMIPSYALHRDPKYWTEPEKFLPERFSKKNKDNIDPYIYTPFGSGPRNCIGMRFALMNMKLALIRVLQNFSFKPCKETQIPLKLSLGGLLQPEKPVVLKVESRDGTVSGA

Rattus norvegicus [2] = experiment: Antidyslipedic activity in fasted Sprague-Dawley rat assessed as decrease in free fatty acid level at 0.01 to 100 mg/kg, po by NEFA C-free fatty acid assay; assay type: functional; parameters: scale not given: the % may be the effect or the level left; conditions: dose mg/kg 0.01-100
How it was run: (§1)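 Male Sprague-Dawley rats fasted, compound by oral gavage, serial plasma sampling after dosing for free fatty acids over a time course; vehicle-dosed control group.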

Rattus norvegicus [3] = experiment: Antidyslipedic activity in fasted Sprague-Dawley rat assessed as decrease in free fatty acid level at 0.1 to 30 mg/kg, po by NEFA C-free fatty acid assay; assay type: functional; parameters: scale not given: the % may be the effect or the level left; conditions: dose mg/kg 0.1-30; how it was run: as §1
Mus musculus [4] = experiment: Toxicity in C57/Bl6 mouse assessed as increase in cutaneous blood flow in ear at 100 mg/kg, ip after 5 mins relative to vehicle treated control by laser doppler flowmetry; assay type: organism-based; parameters: dose 100 mg/kg, route intraperitoneal; conditions: in vivo
How it was run: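 Male C57/Bl6 mice (8–10 weeks, ~25 g) anesthetized with Nembutal ip (80 mg/10 mL/kg). Ear perfusion recorded by laser Doppler imaging: 3 min baseline, then vehicle (PBS, 40% HPBCD or 0.5% methylcellulose) or compound given ip at 5 mL/kg through a preinserted syringe, with readings for ~15 min. Expressed as % change of perfusion over baseline.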

[5] = Blood clearance in mouse; assay type: ADME, organism-based; conditions: whole blood
How it was run: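 Pharmacokinetics across species; for mice, clearance determined in blood rather than plasma following dosing.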

[6] = Volume of distribution in mouse; assay type: ADME, organism-based; conditions: in vivo
[7] = Terminal half life in mouse; assay type: ADME, organism-based; conditions: in vivo, read-out: beta t1/2 (converted)
Mus musculus [8] = experiment: Dose normalized Cmax in po dosed mouse; assay type: ADME, organism-based; conditions: in vivo
Mus musculus [9] = experiment: Dose normalized AUC in po dosed mouse; assay type: ADME, organism-based; conditions: in vivo
[10] = Oral bioavailability in mouse; assay type: ADME, organism-based; conditions: in vivo
[11] = Plasma clearance in Sprague-Dawley rat at 2 mg/kg, iv; assay type: ADME, organism-based; parameters: dose 2 mg/kg, route intravenous
How it was run: (§2)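 Male Sprague-Dawley rats were dosed at 10 mg/kg po or 2 mg/kg iv in 80% PEG400/20% phosphate-buffered saline, fasted overnight before the oral dose. Jugular blood was sampled serially from 0.25 to 21 h over 24 h, and heparinized plasma was prepared. Drug was assayed by HPLC/MS/MS (quantitation range 1–2000 ng/mL).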

[12] = Volume of distribution in Sprague-Dawley rat at 2 mg/kg, iv; assay type: ADME, organism-based; parameters: dose 2 mg/kg, route intravenous; conditions: in vivo
How it was run: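 Male Sprague–Dawley rats dosed iv at 2 mg/kg in 80% PEG400/20% phosphate buffered saline. Jugular vein blood was serially sampled over 24 h, and plasma was prepared from sodium heparin blood. Plasma was analysed by HPLC/MS/MS (LLOQ 1 ng/mL, ULOQ 2000 ng/mL).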

[13] = Terminal half life in Sprague-Dawley rat at 2 mg/kg, iv; assay type: ADME, organism-based; parameters: dose 2 mg/kg, route intravenous; conditions: in vivo, read-out: beta t1/2 (converted); how it was run: as §2
Rattus norvegicus [14] = experiment: Dose normalized Cmax in Sprague-Dawley rat at 10 mg/kg, po; assay type: ADME, organism-based; parameters: dose 10 mg/kg, route oral; conditions: in vivo; how it was run: as §2
Rattus norvegicus [15] = experiment: Dose normalized AUC in Sprague-Dawley rat at 10 mg/kg, po; assay type: ADME, organism-based; parameters: dose 10 mg/kg, route oral; conditions: in vivo; how it was run: as §2
[16] = Oral bioavailability in Sprague-Dawley rat at 10 mg/kg; assay type: ADME, organism-based; conditions: in vivo; how it was run: as §2
[17] = Plasma clearance in dog; assay type: ADME, organism-based, Canis lupus familiaris
[18] = Volume of distribution in dog; assay type: ADME, organism-based, Canis lupus familiaris; conditions: in vivo
[19] = Terminal half life in dog; assay type: ADME, organism-based, Canis lupus familiaris; conditions: in vivo, read-out: beta t1/2 (converted)
Canis familiaris [20] = experiment: Dose normalized Cmax in po dosed dog; assay type: ADME, organism-based, Canis lupus familiaris; conditions: in vivo
Canis familiaris [21] = experiment: Dose normalized AUC in po dosed dog; assay type: ADME, organism-based, Canis lupus familiaris; conditions: in vivo
[22] = Oral bioavailability in dog; assay type: ADME, organism-based, Canis lupus familiaris; conditions: in vivo
Rattus norvegicus [23] = experiment: Antidyslipedic activity in fasted Sprague-Dawley rat assessed as decrease in free fatty acid level at 0.001 mg/kg, po by NEFA C-free fatty acid assay; assay type: functional, organism-based; parameters: dose 0.001 mg/kg; how it was run: as §1

With `C=C[C@@H]1[C@@H]2Cc3c(C(=O)O)n[nH]c3[C@H]12` (racemic) the Activity [1] was “inactive”.

In the case of `C[C@H]1[C@H]2Cc3c(C(=O)O)n[nH]c3[C@@H]12`, the Activity [1] is reported as “inactive”.

In the case of `CC(C)C[C@H]1[C@@H]2Cc3c(C(=O)O)n[nH]c3[C@@H]21` (racemic), the Activity [1] is reported as “inactive”.

In the case of `C[C@@H]1[C@@H]2Cc3c(C(=O)O)n[nH]c3[C@H]12` [listing 1 of 2 here], the Activity (Cytochrome P450 2D6) is reported as “Not Active”, the Activity (Cytochrome P450 2C8) is reported as “Not Active” and the Activity (Cytochrome P450 2C9) is reported as “Not Active”. For the same compound, the Activity (Cytochrome P450 3A4) was “Not Active”, the Activity (Rattus norvegicus [2]) was 90% and the Activity (Rattus norvegicus [3]) was 90%. For the same compound, the Activity (Mus musculus [4]) was 30%, the clearance [5] was 35 mL/min/kg and the Vd [6] was 0.61 L/kg. For the same compound, the half-life [7] was 0.3 h, the Cmax/dose (Mus musculus [8]) was 1.5 µM·kg/mg and the AUC/dose (Mus musculus [9]) was 1.4 µM·kg·h/mg. The bioavailability [10] was 51%, the clearance [11] was 17 mL/min/kg and the Vd [12] was 0.53 L/kg. It also gave a half-life [13] of 2.4 h, a Cmax/dose (Rattus norvegicus [14]) of 5 µM·kg/mg and an AUC/dose (Rattus norvegicus [15]) of 5.1 µM·kg·h/mg. The bioavailability [16] was 90%, the clearance [17] was 2.4 mL/min/kg and the Vd [18] was 0.22 L/kg. The half-life [19] was 2.1 h, the Cmax/dose (Canis familiaris [20]) was 26 µM·kg/mg and the AUC/dose (Canis familiaris [21]) was 44.4 µM·kg·h/mg. For the same compound, the bioavailability [22] was 100%.

For `C[C@@H]1[C@@H]2Cc3c(C(=O)O)n[nH]c3[C@H]12` [listing 2 of 2 here], the Activity [1] was “inactive” and the Activity (Rattus norvegicus [23]) was “inactive”.

For `O=C(O)c1cccnc1` [NIACIN], the Activity [1] was “inactive” and the Activity (Mus musculus [4]) was 60%.

With `CCOC[C@@H]1[C@@H]2Cc3c(C(=O)O)n[nH]c3[C@H]12` (racemic) the Activity [1] was “inactive”.

With `CC(C)CC[C@@H]1[C@@H]2Cc3c(C(=O)O)n[nH]c3[C@H]12` (racemic) the Activity [1] was “inactive”.

In the case of `O=C(O)c1n[nH]c2c1C[C@H]1[C@@H](COc3ccccc3)[C@@H]21` (racemic), the Activity [1] is reported as “inactive”.

With `C[C@H]1[C@@H]2Cc3c(C(=O)O)n[nH]c3[C@H]12` (racemic) the Activity [1] was “inactive”.

For `CC[C@@H]1[C@@H]2Cc3c(C(=O)O)n[nH]c3[C@H]12` (racemic; form 1), the Activity [1] was “inactive”.

With `COC[C@@H]1[C@@H]2Cc3c(C(=O)O)n[nH]c3[C@H]12` (racemic) the Activity [1] was “inactive”.

With `CC[C@@H]1[C@@H]2Cc3c(C(=O)O)n[nH]c3[C@H]12` (racemic; form 2) the Activity [1] was “inactive”.

With `COC[C@H]1[C@@H]2Cc3c(C(=O)O)n[nH]c3[C@H]12` (racemic) the Activity [1] was “inactive”.

With `C=CC[C@@H]1[C@@H]2Cc3c(C(=O)O)n[nH]c3[C@H]12` (racemic) the Activity [1] was “inactive”.

In the case of `CCC[C@@H]1[C@@H]2Cc3c(C(=O)O)n[nH]c3[C@H]12` (racemic), the Activity [1] is reported as “inactive”.

For `C=CC[C@H]1[C@@H]2Cc3c(C(=O)O)n[nH]c3[C@H]12` (racemic), the Activity [1] was “inactive”.

In the case of `CC(C)C[C@@H]1[C@@H]2Cc3c(C(=O)O)n[nH]c3[C@H]12` (racemic), the Activity [1] is reported as “inactive”.

With `O=C(O)c1n[nH]c2c1C[C@H]1[C@@H](CC3CC3)[C@@H]21` (racemic; form 2) the Activity [1] was “inactive”.

With `C[C@H]1[C@@H]2Cc3c(C(=O)O)n[nH]c3[C@H]12` the Activity [1] was “inactive”.
